Source: PubChem BioAssay
TRPC6 inh = mouse TRPC6 channel inhibitors, primary screen, cell-based, HEK293, membrane potential dye. Short transient receptor potential channel 6 (Mus musculus), Q61143. ACh-evoked depolarization; stronger effect = lower value. B-score at 10 µM. 310,000 tested, 1.1% active;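 active = B-score under library mean minus 3 SD, initial fluorescence not abnormally high, positive integrated signal ratio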;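 note: B-score derived from integrated fluorescence ratio over the kinetic read; more negative B-score means stronger inhibition of depolarization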
TRPC4 PAM = positive allosteric modulators of TRPC4, primary screen, cell-based, mouse TRPC4beta, HEK293 mu-opioid, Fluo-4 calcium | B-score at 10 µM | AID 2227, 2009 | Short transient receptor potential channel 4 (Mus musculus), Q9QUQ5 | 310,000 tested, 0.42% active | DAMGO EC20, Fluo-4 Ca2+ flux; stronger effect = higher value;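 active = B-score of calcium response area above 5 SD of library B-scores, with initial fluorescence ratio within 5 SD of library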
Target sequence (Q9QUQ5 whole entry, looked up): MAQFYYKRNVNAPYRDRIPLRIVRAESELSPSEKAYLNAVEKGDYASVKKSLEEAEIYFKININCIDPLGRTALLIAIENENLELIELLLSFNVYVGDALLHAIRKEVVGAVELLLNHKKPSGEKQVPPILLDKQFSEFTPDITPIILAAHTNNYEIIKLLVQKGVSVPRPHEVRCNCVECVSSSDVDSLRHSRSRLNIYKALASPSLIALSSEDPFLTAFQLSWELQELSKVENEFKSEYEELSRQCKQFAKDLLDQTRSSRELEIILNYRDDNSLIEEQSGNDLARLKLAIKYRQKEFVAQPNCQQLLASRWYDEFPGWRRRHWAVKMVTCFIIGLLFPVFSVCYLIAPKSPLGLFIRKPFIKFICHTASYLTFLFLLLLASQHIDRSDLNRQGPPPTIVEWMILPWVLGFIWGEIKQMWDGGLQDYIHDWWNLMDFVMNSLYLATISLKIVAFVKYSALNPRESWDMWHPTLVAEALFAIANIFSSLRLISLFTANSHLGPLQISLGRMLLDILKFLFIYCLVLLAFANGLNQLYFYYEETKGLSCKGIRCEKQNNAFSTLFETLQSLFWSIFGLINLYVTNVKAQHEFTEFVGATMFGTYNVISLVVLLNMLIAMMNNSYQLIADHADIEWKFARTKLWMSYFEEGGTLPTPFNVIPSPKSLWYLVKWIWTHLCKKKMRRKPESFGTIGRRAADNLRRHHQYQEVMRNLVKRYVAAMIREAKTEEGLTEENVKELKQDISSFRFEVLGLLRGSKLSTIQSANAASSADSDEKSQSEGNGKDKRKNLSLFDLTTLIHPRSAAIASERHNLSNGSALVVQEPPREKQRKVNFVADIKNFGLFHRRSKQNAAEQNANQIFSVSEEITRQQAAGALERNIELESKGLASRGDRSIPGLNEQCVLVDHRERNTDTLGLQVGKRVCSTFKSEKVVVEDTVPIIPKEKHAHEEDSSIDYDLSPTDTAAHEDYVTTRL
TRPC4 block = inhibitors of mouse TRPC4 channel, primary screen, Fluo4 calcium, HEK293 TRPC4beta/mu-opioid cells; Short transient receptor potential channel 4 (Mus musculus), Q9QUQ5; DAMGO-evoked Fluo4 calcium flux; stronger effect = lower value; B-score at 10 µM; 300,000 tested, 0.39% active;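 active = B-score over 3 SD under the library average, no early fluorescence shift, positive overall ratio signal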
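Assay system – HEK293 line stably carrying TRPC4beta and mu-opioid receptor · Doses – single dose · Detection – Fluo4 calcium-dye fluorescence, kinetic read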
TRPC6 act = mouse TRPC6 channel activators, primary screen, cell-based, HEK293, membrane potential dye; AID 2550, 2010; 310,000 tested, 0.13% active; HEK293-TRPC6 membrane potential dye fluorescence; stronger effect = higher value; B-score at 10 µM; Short transient receptor potential channel 6 (Mus musculus), Q61143;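 active = B-score of the integrated fluorescence ratio above library mean plus 3 SD, and starting fluorescence ratio within library mean plus 5 SD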;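 note: higher score means more depolarization so channel activation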
TRPC4 agonist = activators of mouse TRPC4 channel, primary screen, Fluo4 calcium, HEK293 TRPC4beta/mu-opioid cells. 310,000 tested, 0.49% active. B-score at 10 µM. AID 2237, 2010. Short transient receptor potential channel 4 (Mus musculus), Q9QUQ5. Fluo4 calcium fluorescence; stronger effect = higher value;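 active = B-score above 5 SD of library B-scores, and initial fluorescence ratio not above library mean plus 5 SD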;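 note: positive B-score marks a calcium rise read as TRPC4 activation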
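Material: TRPC4beta and mu-opioid receptor HEK293 stable cells | Incubation: 45 min room-temperature Fluo4 loading, 110 s read | Detection: Kinetic Fluo4 calcium fluorescence | Measure: Integrated baseline-normalised fluorescence ratio, converted to per-well B score | Benchmarks: Low control buffer alone, high control maximal DAMGO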
Each line names hits and unclear results; the compound was inactive in the other large screens. Compounds with a hit are over-represented: about 2.3% of the library has one in this group of screens.

CC1CCC(C(=O)NC(C(=O)NCCCN2CCOCC2)C(C)C)CC1 (stereo unspecified)	none
CCCc1c(O)nc(SCCN(CCC)CCC)[nH]c1=O	TRPC4 PAM 19, TRPC4 agonist 49
Cc1ccc(/C=C2\SC(=S)N(C(Cc3ccccc3)C(=O)O)C2=O)cc1 (stereo unspecified)	TRPC4 block -8
COc1ccc(-c2coc3cc(O)cc(O)c3c2=O)cc1	none
Cn1nc([N+](=O)[O-])c(C(C#N)c2ccccn2)c(Cl)c1=O (stereo unspecified)	none
O=C(NNS(=O)(=O)c1ccc2ccccc2c1)c1cccnc1	none
COC(=O)c1ccc(N=Cc2c(C(F)(F)F)[nH][nH]c2=O)cc1	none
Cc1ccc2cc(CN(CCCN3CCOCC3)C(c3nnnn3Cc3ccco3)C(C)C)c(=O)[nH]c2c1C (stereo unspecified)	TRPC4 block -9
Cc1ccc2nc3n(c(=O)c2c1)CCCCC3	none
Cc1ccc(NS(=O)(=O)c2ccc(OCC(N)=O)cc2)cc1	none
CC(C)NS(=O)(=O)c1ccc(NC(=O)C(C)Oc2ccc(C(=O)c3ccccc3)cc2)cc1 (stereo unspecified)	TRPC4 PAM 44
CN(C)C(CNC(=S)Nc1ccc(F)cc1)c1cccnc1 (stereo unspecified)	TRPC4 agonist 80
COc1cccc(/C=C/C(=O)OCC(=O)N2c3ccccc3NC(=O)C2(C)C)c1	none
CS(=O)(=O)N(CC(=O)Nc1ccc2c(c1)OCCO2)Cc1ccc(Cl)cc1	none
OC1(c2cccs2)CN(c2ccc(Cl)cc2)C2=[N+]1CCCS2 (stereo unspecified)	none
O=S(=O)(c1ccc(-n2cnnn2)cc1)N1CCC(N2CCCCC2)CC1	TRPC4 PAM 12
Cc1ccc(C2(O)CN(c3ccccc3C)C3=[N+]2CCS3)cc1 (stereo unspecified)	TRPC4 agonist 106
COc1cc(NS(=O)(=O)c2ccc(NC(=S)NC(=O)COc3ccccc3OC)cc2)nc(OC)n1	none
Cc1ccc(NC(=O)CN(C)C(=O)c2ccccc2Sc2ccccc2C#N)cc1	none
O=C(NCC(c1ccco1)N1CCN(c2ccccc2)CC1)C(=O)NC1CC1 (stereo unspecified)	none
COC(=O)c1ccccc1NC(=O)CN1CCc2ccccc2C1	none
Cc1ccc(NS(=O)(=O)c2cc([N+](=O)[O-])ccc2NNC(=S)Nc2cc(C)ccc2C)c(C)c1	TRPC4 PAM 16
Cc1nc(NCC(c2ccccc2)N(C)C)c2c(C)c(C)sc2n1 (stereo unspecified)	TRPC4 agonist 267
CCN1C(=O)CSC1=NC12CC3CC(CC(C3)C1)C2	TRPC4 block -5
CCOC(=O)C1=C(COC(=O)C(CC)Oc2ccccc2)NC(=O)NC1C (stereo unspecified)	none
CSCc1c(C(=O)NCCc2ccccn2)oc2ccccc12	TRPC4 PAM 12
CCOC(=O)N1CCN(S(=O)(=O)c2ccc(C(=O)NNc3nc4c(C)cccc4s3)cc2)CC1	none
O=C(CN1CCN(Cc2ccccc2Cl)CC1)N=Nc1c(O)[nH]c2ccccc12	TRPC4 block -6
COc1ccc(C2CC(c3ccccc3)Nc3nc(NC(=O)c4cccs4)nn32)cc1 (stereo unspecified)	TRPC4 block -6
COc1cccc(CN2CC(C(=O)NCCCCc3ccccn3)CCC2=O)c1 (stereo unspecified)	none
NNc1nnc2c3cc(F)ccc3n(Cc3ccccc3)c2n1	none
COc1ccc(C(=O)N2CCC(n3c(C)nc4cc(F)ccc43)CC2)cc1	none
CCOc1ccc(NC(=S)NC(C)c2cccs2)cc1 (stereo unspecified)	none
O=S(=O)(NCCc1ccccc1)c1ccc(Br)cc1	none
CCOC(=O)C1(CC2CC2)CCN(Cc2ccc3cccc(F)c3n2)CC1	TRPC4 block -8, TRPC4 agonist 45
CSc1nc(NCc2ccco2)c2c3c(sc2n1)CN(C)CC3	TRPC4 agonist 64 (no result: TRPC4 block)
COC(=O)C1CCN(Cc2ccc(C)cc2)CC1	none
C[C@@]12C(=O)N(CC3CC3)CC(=O)N1[C@H](C1CC1)[C@@H]1C(=O)N(c3ccccc3)C(=O)[C@@H]12	none
CCOc1ccccc1N(C(=O)c1snc(C(N)=O)c1N)C(C(=O)NCc1ccccc1)c1ccc(O)cc1 (stereo unspecified)	TRPC4 block -9
COc1ccc(CC(O)CC2c3c(cc4c(c3OC)OCO4)CCN2C)cc1 (stereo unspecified)	TRPC4 block -6, TRPC4 agonist 58
CC(C)(C)c1cc(CN(CCO)CCO)c(O)c(C(C)(C)C)c1	none
CCOC(=O)C1(CCOC)CCN(C(C)CCc2ccc(OC)cc2)CC1 (stereo unspecified)	TRPC4 block -7
CC(=O)c1ccc(N2CCN(c3ccc(S(=O)(=O)NCCCN(C)C)cc3[N+](=O)[O-])CC2)cc1	TRPC4 PAM 26
O=C(CN(C(=O)CNC(=O)c1cccs1)c1cccc(F)c1)NC1CCCC1	none
S=C(Nc1ccccc1)Nc1cc(Cl)ccc1Oc1ccccc1	TRPC4 block -6
O=C(NCCN1CCOCC1)c1sc2ccccc2c1Cl	none
OCCNc1nc2ccccc2n1CCN1CCCCC1	TRPC4 block -6
CCCCCN1C2=NCCN2c2ccccc21	TRPC4 block -6
CCOC(=O)C1(CCOc2ccccc2)CCN(Cc2ccccc2O)CC1	none
Cc1cccc(C(=O)Nc2sc(-c3ccccc3)cc2C(=O)O)c1	TRPC4 block -6
CC1=C(C(=O)NCCN2CCN(C)CC2)C2(CCC(C)CC2)OC1=O (stereo unspecified)	TRPC4 PAM 22
CN(Cc1ccccc1NCC(=O)Nc1ccccc1C#N)C1CCCCC1	TRPC4 block -6
Brc1ccc(OCc2ccccc2)c(CNCc2ccncc2)c1	TRPC4 block -5
Cc1ccsc1C(=O)OCC(=O)NCCNC(=O)COC(=O)c1sccc1C	TRPC4 block -7
CCOC(=O)C1CCCN(S(=O)(=O)CCNC(=O)c2cccc(OC)c2)C1 (stereo unspecified)	none
O=[N+]([O-])c1ccc(CSc2nc3ncc(Br)cc3[nH]2)cc1	none
CCC(C(=O)OCC(=O)Nc1c(Cl)cccc1Cl)c1ccccc1 (stereo unspecified)	none
Brc1ccccc1OCCNCc1ccccc1	none
